# Data taken from ChEMBL document CHEMBL4354819, “Discovery of Novel Small Molecule Dual Inhibitors Targeting Toll-Like Receptors 7 and 8” (J Med Chem, 2019).
# The source made the active and inactive calls. No cut-off for these calls is given here.
# What was measured:
# [1] = molecular target: T1, Toll-like receptor 7 (Homo sapiens) (UniProt Q9NYK1); assay: Inhibition of human TLR7 expressed in HEK293 cells assessed as reduction in resiquimod-induced NFkappaB production at 5 to 20 uM incubated for 16 hrs by quanti-blue SEAP assay; type: cell-based
# T1 sequence (whole entry): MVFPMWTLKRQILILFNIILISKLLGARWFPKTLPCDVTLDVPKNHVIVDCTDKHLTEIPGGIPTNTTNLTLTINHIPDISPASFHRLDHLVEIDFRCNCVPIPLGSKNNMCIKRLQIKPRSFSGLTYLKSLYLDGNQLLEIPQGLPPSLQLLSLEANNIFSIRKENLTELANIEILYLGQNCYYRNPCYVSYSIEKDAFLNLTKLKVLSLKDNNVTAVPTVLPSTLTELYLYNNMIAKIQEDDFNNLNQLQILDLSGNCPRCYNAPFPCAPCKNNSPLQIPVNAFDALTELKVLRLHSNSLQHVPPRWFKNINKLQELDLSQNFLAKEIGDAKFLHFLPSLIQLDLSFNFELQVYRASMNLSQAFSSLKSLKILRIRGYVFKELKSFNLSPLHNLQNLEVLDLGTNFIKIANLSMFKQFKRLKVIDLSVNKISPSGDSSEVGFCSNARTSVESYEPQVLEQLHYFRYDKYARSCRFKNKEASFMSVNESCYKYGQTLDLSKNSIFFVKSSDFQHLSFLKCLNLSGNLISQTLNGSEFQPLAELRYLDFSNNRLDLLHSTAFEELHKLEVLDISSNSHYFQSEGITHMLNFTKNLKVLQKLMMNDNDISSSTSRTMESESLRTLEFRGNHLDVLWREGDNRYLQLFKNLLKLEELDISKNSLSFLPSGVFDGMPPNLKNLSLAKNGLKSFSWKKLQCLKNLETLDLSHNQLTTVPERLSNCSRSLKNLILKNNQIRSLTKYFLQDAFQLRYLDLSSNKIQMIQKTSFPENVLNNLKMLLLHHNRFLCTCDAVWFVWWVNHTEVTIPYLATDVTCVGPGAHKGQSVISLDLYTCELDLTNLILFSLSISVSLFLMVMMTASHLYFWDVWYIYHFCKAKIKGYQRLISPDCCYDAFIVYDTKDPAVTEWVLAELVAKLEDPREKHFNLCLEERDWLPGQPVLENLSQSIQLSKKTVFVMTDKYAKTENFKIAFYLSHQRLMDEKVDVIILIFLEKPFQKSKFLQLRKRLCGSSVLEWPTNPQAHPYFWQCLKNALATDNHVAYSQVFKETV
# How it was run: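 Selectivity panel in stably transfected HEK 293-Blue cells, each overexpressing one human TLR with an inducible SEAP reporter. Agonists: Pam3CSK4 (TLR1/2), Pam2CSK4 (TLR2/6), poly(I:C) (TLR3), LPS (TLR4), R848 (TLR7/8), ODN 2006 (TLR9). Cells were exposed to compound for 16 h. Activity = (raw − untreated)/(ligand + solvent − untreated), with ligand + solvent set as 100%.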
# THP-1 = assay: Inhibition of IFN mediated immune response in human THP1 cells assessed as inhibition of G3-YSD-induced cGAS signalling pathway at 5 to 20 uM incubated for 16 hrs by luciferase assay; type: functional, cell-based
# How it was run: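 THP1-Dual monocytes carrying Lucia luciferase and SEAP reporters were stimulated with 3p-hpRNA (RIG-I agonist) or Y-form dsDNA G3-YSD (cGAS agonist), with or without compound. Secreted Lucia luciferase luminescence was measured as the type I IFN read-out. Mean ± s.d., n = 3 independent experiments.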
# [2] = molecular target: T1, Toll-like receptor 7 (Homo sapiens); assay: Inhibition of human TLR7 expressed in HEK293 cells assessed as reduction in R848-induced NFkappaB production incubated for 16 hrs by quanti-blue SEAP assay; type: cell-based
# How it was run: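 HEK 293-Blue cells stably expressing hTLR7 or hTLR8 with an inducible SEAP reporter were incubated 16 h with compound under 1 µg/mL R848 stimulation. SEAP was read at 620 nm. Data were normalized to the R848 control, and IC50 was taken from concentration-response curves. […] Mean ± s.d., n = 3 independent experiments.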
# Toll-like receptor 8 = molecular target: T2, Toll-like receptor 8 (Homo sapiens, UniProt Q9NR97); assay: Inhibition of human TLR8 expressed in HEK293 cells assessed as reduction in ssRNA-induced NFkappaB production incubated for 16 hrs by quanti-blue SEAP assay; type: cell-based
# T2 sequence (Q9NR97 whole entry): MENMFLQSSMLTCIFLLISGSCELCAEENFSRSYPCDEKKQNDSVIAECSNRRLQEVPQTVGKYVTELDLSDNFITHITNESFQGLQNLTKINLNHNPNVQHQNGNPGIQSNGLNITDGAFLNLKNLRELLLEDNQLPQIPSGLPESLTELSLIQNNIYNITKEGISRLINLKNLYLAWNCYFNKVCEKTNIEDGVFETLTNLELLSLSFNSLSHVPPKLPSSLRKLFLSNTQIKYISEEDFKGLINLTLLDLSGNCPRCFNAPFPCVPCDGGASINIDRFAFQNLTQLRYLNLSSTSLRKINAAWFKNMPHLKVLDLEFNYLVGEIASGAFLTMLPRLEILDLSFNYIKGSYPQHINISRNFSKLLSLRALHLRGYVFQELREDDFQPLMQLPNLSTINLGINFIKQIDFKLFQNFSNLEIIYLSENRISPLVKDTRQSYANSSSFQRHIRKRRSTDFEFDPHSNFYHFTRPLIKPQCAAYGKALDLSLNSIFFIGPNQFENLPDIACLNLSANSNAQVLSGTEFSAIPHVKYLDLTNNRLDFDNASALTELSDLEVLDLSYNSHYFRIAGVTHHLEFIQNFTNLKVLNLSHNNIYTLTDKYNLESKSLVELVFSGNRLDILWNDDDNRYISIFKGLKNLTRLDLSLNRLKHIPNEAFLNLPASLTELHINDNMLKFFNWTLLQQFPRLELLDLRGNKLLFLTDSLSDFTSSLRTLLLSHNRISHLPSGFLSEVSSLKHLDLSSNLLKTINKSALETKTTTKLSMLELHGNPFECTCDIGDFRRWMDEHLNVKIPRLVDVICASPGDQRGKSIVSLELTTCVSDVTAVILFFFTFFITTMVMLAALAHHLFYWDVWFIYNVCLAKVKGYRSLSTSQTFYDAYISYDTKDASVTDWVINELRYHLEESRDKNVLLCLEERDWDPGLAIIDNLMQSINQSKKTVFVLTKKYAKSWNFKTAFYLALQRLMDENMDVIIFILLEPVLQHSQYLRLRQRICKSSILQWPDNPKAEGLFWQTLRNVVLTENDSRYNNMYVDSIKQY
# How it was run: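 HEK 293 hTLR8 SEAP reporter cells were stimulated with ssRNA (ssRNA-Lyo-40) and incubated with compound for 16 h. Data were normalized as (raw − untreated)/(ligand + solvent − untreated), with ligand + solvent set as 100%. Mean ± s.d., n = 3 independent experiments.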
smiles,measurement,setting,value
O=C(Nc1ccc(Oc2cncc(C(F)(F)F)c2)cc1)c1c(F)cccc1Cl,inhibition,[1],Active
same,inhibition,THP-1,Active
O=C(Nc1ccc(Oc2cc(C(F)(F)F)cc(C(F)(F)F)c2)cc1)c1c(F)cccc1Cl,inhibition,[2],Dose-dependent effect
O=[N+]([O-])c1c(I)cccc1Oc1ccc(-c2nnco2)cc1,IC50,Toll-like receptor 8,620 nM
